“Also recorded” adds a separate entry of the source.
Assays:
Type in all cases: cell-based
[1] = molecular target: T1, Otop1 channels from human origin (hOtop1) (Homo sapiens, UniProt Q7RTM1); experiment: whole-cell patch-clamp, pH 5.5-evoked currents; conditions: 10 μM
T1 sequence (Q7RTM1 1-612): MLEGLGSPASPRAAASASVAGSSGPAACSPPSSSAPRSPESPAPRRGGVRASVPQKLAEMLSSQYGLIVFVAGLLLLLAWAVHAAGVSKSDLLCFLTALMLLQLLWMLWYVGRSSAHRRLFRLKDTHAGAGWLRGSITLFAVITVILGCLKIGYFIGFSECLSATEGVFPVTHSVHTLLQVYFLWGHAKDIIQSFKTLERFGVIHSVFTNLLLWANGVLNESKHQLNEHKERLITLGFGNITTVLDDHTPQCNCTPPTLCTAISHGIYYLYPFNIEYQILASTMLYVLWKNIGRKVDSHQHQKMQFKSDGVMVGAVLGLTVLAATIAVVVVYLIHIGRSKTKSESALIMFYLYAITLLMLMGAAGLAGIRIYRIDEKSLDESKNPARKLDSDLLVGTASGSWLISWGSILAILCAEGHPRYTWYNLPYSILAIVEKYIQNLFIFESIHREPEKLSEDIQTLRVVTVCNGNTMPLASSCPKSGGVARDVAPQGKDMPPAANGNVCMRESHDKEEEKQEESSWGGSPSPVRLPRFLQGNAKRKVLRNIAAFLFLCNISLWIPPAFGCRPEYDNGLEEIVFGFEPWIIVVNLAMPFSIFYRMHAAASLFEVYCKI
Outline: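 Channel plasmid (2.5 μg) was co-transfected with EGFP plasmid (0.5 μg) using Lipofectamine 2000 into PAC-knockout HEK293T cells. Whole-cell recording 16–24 h after seeding, with Cs-aspartate pipette solution (pH 7.3). Currents evoked by pH 5.5 bath (160 mM NMDG-Cl, 2 mM CaCl2, 10 mM MES); test compound 10 μM.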

KV1.3 = KV1.3 (Homo sapiens, UniProt P22001); experiment: whole-cell patch-clamp, off-target channel, 10 μM compound
Outline: (§1)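 KV channels in transiently transfected HEK293T cells, whole-cell. Pipette (mM): 140 KCl, 2.5 MgCl2, 11 EGTA, 10 HEPES, pH 7.4. Bath (mM): 145 NaCl, 2.8 KCl, 2 CaCl2, 1 MgCl2, 10 glucose, 10 HEPES, pH 7.4. 0.1% DMSO bath applied, then 10 μM test compound. DMSO vs compound inhibition ratio compared by unpaired t-test, n = 5.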

KV4.3 = molecular target: T2, KV4.3 (Rattus norvegicus, UniProt Q62897); experiment: as above
T2 sequence (Q62897 1-611 isoform Q62897-3): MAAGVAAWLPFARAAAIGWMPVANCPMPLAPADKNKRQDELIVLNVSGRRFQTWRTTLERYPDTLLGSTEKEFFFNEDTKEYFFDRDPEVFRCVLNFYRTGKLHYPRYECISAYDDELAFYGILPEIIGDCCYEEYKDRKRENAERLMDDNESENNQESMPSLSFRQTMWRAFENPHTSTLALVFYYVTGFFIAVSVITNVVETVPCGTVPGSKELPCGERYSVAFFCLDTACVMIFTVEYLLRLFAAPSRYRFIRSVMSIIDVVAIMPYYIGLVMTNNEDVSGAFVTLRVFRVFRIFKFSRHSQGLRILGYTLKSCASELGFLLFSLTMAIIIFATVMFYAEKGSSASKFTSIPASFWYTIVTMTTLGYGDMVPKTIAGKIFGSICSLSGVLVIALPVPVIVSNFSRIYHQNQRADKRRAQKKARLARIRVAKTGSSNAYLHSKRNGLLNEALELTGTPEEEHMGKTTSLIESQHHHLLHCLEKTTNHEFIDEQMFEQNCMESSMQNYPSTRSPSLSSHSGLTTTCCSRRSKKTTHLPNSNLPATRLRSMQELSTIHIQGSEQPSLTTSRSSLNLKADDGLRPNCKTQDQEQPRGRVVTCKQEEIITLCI
Outline: as §1

[2] = molecular target: T3, mOtop1 channels co-expressed in HEK293 cells (Mus musculus, UniProt Q80VM9); experiment: live cell intracellular pH imaging; conditions: 10 μM; for effect on intracellular pH changes mediated by mOtop1, acidification: extracellular pH 6.0/5.0; for effect on intracellular pH changes mediated by mOtop1, alkalinization: extracellular pH 8.5
T3 sequence (Q80VM9 1-600): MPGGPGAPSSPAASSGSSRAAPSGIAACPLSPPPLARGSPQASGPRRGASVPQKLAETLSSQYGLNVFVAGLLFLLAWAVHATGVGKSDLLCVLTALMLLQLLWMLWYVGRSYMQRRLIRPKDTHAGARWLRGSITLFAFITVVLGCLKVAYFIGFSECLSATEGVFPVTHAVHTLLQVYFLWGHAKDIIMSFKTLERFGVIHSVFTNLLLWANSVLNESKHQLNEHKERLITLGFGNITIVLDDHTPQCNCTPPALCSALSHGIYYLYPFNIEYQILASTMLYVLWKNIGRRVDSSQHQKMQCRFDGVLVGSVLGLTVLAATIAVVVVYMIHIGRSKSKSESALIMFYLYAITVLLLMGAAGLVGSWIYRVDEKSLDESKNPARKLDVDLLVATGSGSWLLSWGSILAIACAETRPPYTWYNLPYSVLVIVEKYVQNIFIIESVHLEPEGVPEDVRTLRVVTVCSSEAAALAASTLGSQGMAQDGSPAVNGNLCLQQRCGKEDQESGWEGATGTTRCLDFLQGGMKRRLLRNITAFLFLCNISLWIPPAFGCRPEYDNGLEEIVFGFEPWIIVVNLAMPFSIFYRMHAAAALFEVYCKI
Outline: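 HEK293 cells were electroporated (180 V, 25 ms) with pHmScarlet-mTurquise2, with or without mOtop1, and imaged 24 h later. Cells sat in pH 7.4 solution (mM: 140 KCl, 10 NaCl, 1 MgCl2, 20 HEPES), then were shifted to pH 8.5 (Tris), 6.0 (MES) or 5.0 (HomoPIPES). Test compound was 10 μM in the stimulus solution, with acetic acid pH 5.0 as positive control. FpHmScarlet/FmTurquise2 ratio read every 2 s.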

Sequence of KV1.3 (P22001 whole entry): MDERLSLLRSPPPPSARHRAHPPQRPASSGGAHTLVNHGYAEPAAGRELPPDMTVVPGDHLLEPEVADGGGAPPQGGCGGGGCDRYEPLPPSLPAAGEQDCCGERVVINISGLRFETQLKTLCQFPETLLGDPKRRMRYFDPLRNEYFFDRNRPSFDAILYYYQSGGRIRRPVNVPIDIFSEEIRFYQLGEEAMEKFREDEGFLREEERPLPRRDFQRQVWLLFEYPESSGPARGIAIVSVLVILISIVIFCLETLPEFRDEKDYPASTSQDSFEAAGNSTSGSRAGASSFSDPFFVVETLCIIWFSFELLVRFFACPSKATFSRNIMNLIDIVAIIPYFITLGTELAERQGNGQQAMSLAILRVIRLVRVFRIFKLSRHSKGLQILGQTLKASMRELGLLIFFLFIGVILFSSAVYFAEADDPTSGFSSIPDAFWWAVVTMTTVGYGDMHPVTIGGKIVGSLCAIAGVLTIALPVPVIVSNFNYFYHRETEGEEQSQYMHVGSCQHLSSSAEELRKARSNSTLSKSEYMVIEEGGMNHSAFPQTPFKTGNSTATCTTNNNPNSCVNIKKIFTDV

Compound | effect on hOtop1 currents [1] | inhibition ratio (KV1.3) [%] | inhibition ratio (KV4.3) [%] | effect on intracellular pH changes mediated by mOtop1, acidification [2] | effect on intracellular pH changes mediated by mOtop1, alkalinization [2] | sensitivity of channel to compound (KV1.3; vs 0.1% DMSO) | sensitivity of channel to compound (KV4.3; vs 0.1% DMSO)
Cc1ccc(C(=O)Nc2ccc3ccccc3c2)o1 [MFaN, 5-methyl-N-2-naphthyl-2-furamide] | potent potentiation effects | 15.9 | 7.0 | increases intracellular pH changes | no effect |  | 
Cc1cc(NC(=O)c2ccc(Br)o2)ccc1NC(=O)c1ccco1 [B2FAMP, 5-Bromo-N-[4-(2-furoylamino)-3-methylphenyl]-2-furamide] | potent potentiation effects |  |  | increases intracellular pH changes | no effect | completely resistant | completely resistant
CC(C)c1noc2ncc(C(=O)c3ccccc3O)cc12 [HIMOP, (2-hydroxyphenyl)-(3-propan-2-yl-5-isoxazolo[5,4-b]pyridinyl)methanone] | potent potentiation effects | 10.8 | 12.9 | increases intracellular pH changes | small but statistically significant increase in pHi; also recorded: increases intracellular pH changes; also recorded: slightly but significantly enhance |  | 

— paper PMC11865470 (Communications Biology, 2025)
